Source: PubChem
Only some compounds are listed: those with a hit (about 2.1% of all), similar ones and a draw of the others.
SR-BI uptake up – activators of SR-BI mediated DiI-HDL uptake, primary screen, ldlA[mSR-BI] CHO cells, DiI fluorescence; 3 h; 100 = double the neutral-control signal; activation, % at 12.5 µM; actives 0.096% (n = 320,000); AID 504775, 2011;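 active = mean replicate activation of at least 60% and every replicate at or above 60%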;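 also: 0% = median plate neutral-control signal and 100% = twice that signal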
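Test system: SR-BI-overexpressing, LDLR-lacking CHO cells; Medium: Ham's F12 with 0.5% BSA, HEPES 25 mM, pH 7.4; Schedule: 3 h, 37 °C; Technique: bottom-read fluorescence, 550/595 nm.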
CAL PDZ FP-1 – untagged CAL PDZ binding inhibitors, primary screen, biochemical, fluorescence polarization, HTS; Golgi-associated PDZ and coiled-coil motif-containing protein (Homo sapiens), Q9HD26; inhibition, % at 24.9 µM; purified CAL PDZ, TMR-peptide fluorescence polarization, 1 h; actives 0.92% (n = 300,000);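 active = mean inhibition of at least 30% with at least half of replicates also reaching 30%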;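 also: 0% = DMSO neutral control and 100% = excess unlabeled competitor peptide PRC23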
CAL PDZ FP-2 – CAL PDZ peptide-binding inhibitors, primary screen, biochemical, fluorescence polarization, Cer-tagged CAL PDZ, HTS | actives 0.02% (n = 330,000) | Golgi-associated PDZ and coiled-coil motif-containing protein (Homo sapiens), Q9HD26 | inhibition, % at 20 µM | purified CAL PDZ, TMR-peptide fluorescence polarization, 1 h;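 active = highest replicate inhibition of at least 40%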;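 also: plate controls were DMSO neutral control wells for no effect and unlabeled competitor peptide control wells for full effect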
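Material: tagged CAL PDZ domain; buffer or medium: 25 mM sodium phosphate pH 7.4, 150 mM NaCl, TCEP, IgG, Thesit; compound dosing: single point, 20 µM; schedule: 1 h incubation at room temperature before polarization reading; measured by: FP readout, S and P plane fluorescence; read-out basis: percent inhibition from loss of millipolarization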
SR-BI DiI inh – inhibitors of SR-BI mediated HDL lipid uptake, primary screen, ldlA[mSR-BI] cells, fluorescence, single point | Scavenger receptor class B member 1 (Mus musculus), Q61009 | ldlA[mSR-BI] CHO cells, DiI-HDL uptake fluorescence, 3 h | inhibition, % at 12.5 µM | actives 0.96% (n = 320,000) | AID 488896, 2010;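 active = mean replicate inhibition of at least 70% and a set share of replicates each scoring 70 or more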;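 also: 0% = median of neutral control wells and 100% = median of positive control wells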
Target sequence (Q61009 whole entry, looked up): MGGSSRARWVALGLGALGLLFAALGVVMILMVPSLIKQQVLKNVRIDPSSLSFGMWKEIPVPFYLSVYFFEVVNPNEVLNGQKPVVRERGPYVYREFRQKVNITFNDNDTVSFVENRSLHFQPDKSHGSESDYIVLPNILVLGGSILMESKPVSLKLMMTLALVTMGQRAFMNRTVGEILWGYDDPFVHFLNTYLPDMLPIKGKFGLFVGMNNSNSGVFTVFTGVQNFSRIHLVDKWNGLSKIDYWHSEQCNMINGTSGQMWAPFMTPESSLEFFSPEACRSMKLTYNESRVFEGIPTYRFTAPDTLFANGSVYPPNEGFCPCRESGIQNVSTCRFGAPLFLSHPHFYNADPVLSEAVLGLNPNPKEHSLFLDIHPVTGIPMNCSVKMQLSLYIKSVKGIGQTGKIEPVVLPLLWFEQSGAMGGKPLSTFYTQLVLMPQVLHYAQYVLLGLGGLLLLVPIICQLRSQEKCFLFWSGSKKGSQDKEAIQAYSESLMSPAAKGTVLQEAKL
ARNT-TACC3 inh – disruptors of ARNT/TACC3 protein interaction, primary screen, biochemical, AlphaScreen, single concentration. Transforming acidic coiled-coil-containing protein 3 (Homo sapiens), Q9Y6A5. AlphaScreen His-ARNT PAS-B/GST-TACC3 binding, luminescence; TACC3 fragment carries E629A point mutation. inhibition, % at 9.99 µM. actives 0.66% (n = 390,000);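 active = mean inhibition of replicates at least 50% and at least half of replicates each reaching 50%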;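 also: 0% = complete ARNT plus TACC3 wells and 100% = ARNT alone without TACC3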
miR122 inh – miR-122 Renilla sensor signal increase in Huh7, primary screen, miR-122 inhibitor project, cell-based, single point, plate reader | activation (reporter increase), % at 12.5 µM | AID 602342, 2012 | Huh7 miR-122 Renilla luciferase sensor, 48 h; neutral wells = 0, positive control = 100 | actives 0.3% (n = 340,000);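 active = mean replicate activation score at least 90 and every replicate individually at or above 90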;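 also: higher luciferase means less miR-122 activity so hits act as miR-122 inhibitors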
Numbers without * were called inactive; · = not tested or not shown; [ ] = remark or other dose.

SMILES	SR-BI uptake up	CAL PDZ FP-1	CAL PDZ FP-2	SR-BI DiI inh	ARNT-TACC3 inh	miR122 inh
CC(C)NC(=O)N(C)C[C@H]1OCCCC[C@H](C)Oc2ccc(NC(=O)c3ccccc3)cc2C(=O)N([C@H](C)CO)C[C@@H]1C	·	·	·	·	-5	0[16.7 µM]
COc1ccc(NS(=O)(=O)c2ccc(O)c(C(=O)OCC(=O)N3CCCCC3)c2)cc1	19	39*	-1	-19	·	-6
Cc1ccc(-c2cc(C(=O)Nc3ccncc3)c3ccccc3n2)cc1	-50	32*	-4	50	0	-4
C[C@H](CO)N1C[C@H](C)[C@H](CN(C)Cc2ccc(C(F)(F)F)cc2)Oc2c(NC(=O)C3CC3)cccc2C1=O	·	·	·	·	-10	13[16.7 µM]
CO[C@H](CN(C)C(=O)c1ccc2c(c1)OCO2)[C@@H](C)CN([C@@H](C)CO)S(=O)(=O)c1ccccc1	·	·	·	·	-7	·
CN1[C@H](C(=O)NCc2ccccn2)[C@@H](CO)[C@@H]2Cn3c(ccc(-c4cccc(F)c4)c3=O)[C@@H]21	·	·	·	·	26	·
C[C@@H]1CN([C@H](C)CO)C(=O)c2cc(NC(=O)Cc3ccccc3)ccc2O[C@@H]1CN(C)Cc1ccc(-c2ccccc2)cc1	·	·	·	·	·	0[16.7 µM]
CC1(C)C(=O)Nc2ccccc2N1C(=O)COC(=O)c1ccc([N+](=O)[O-])o1	-3	0	1	3	-6	-2
CC(C)CCN1C(=O)c2ccc(C(=O)Nc3cc(C(=O)O)cc(C(=O)O)c3)cc2C1=O	11	33*	0	-11	12	-3
Cc1cc(/C=C2/SC(=S)N(c3cccc(C(F)(F)F)c3)C2=O)c(C)n1-c1cccnc1	-76	0	-3	76*	·	-5
CC1CCCCN1C(=O)COc1ccc2ccc(=O)oc2c1 (stereo not drawn)	14	-2	-1	-14	6	3
Cc1ccc(-c2ccc3c(c2)O[C@@H](CN(C)Cc2ccccc2)[C@@H](C)CN([C@@H](C)CO)S3(=O)=O)cc1	·	·	·	·	-1	10[16.7 µM]
Cc1cc(-c2ccccc2)nc(N/N=C/c2ccc(O)cc2)n1	-79	·	1	79*	8	-9
O=c1cc(CSc2ccc(Cl)cc2)nc(-c2ccccc2)[nH]1	24	-4	0	-24	1	-2
Cc1cccc(Nc2nc(-c3sc(C)nc3C)cs2)c1	-85	-3	2	85*	3	·
O=C(CN(c1cccc(Cl)c1)S(=O)(=O)c1ccc(Cl)cc1)NCc1ccccn1	-83	1	0	83*	47*	22
COc1ccccc1OCCn1cc(/C=N/NC(N)=S)c2ccccc21	-77	·	0	77*	-18	-5
CC(C)NC(=O)Nc1ccc2c(c1)C(=O)N(C)[C@@H]1CC[C@H](CC(=O)Nc3ccccc3)O[C@@H]1CO2	·	·	·	·	1	-1[16.7 µM]
CCn1c(=S)[nH]c2sc3c(c2c1=O)CCCC3	11	·	-1	-11	5	-5
Cc1noc(C)c1NC(=O)NCC[C@@H]1CC[C@@H](NC(=O)c2ccccc2)[C@H](CO)O1	·	·	·	·	-5	·
Cc1cccc(/C=C/c2onc(C)c2S(=O)(=O)N2CCC(C(=O)NC(C)(C)C)CC2)c1	-77	·	0	77*	-6	-6
NS(=O)(=O)c1ccc(CCNC(=O)COC(=O)C2CCC2)cc1	26	47*	-1	-26	-2	-5
COc1ccc2c(c1)C(C)=CC(C)(C)N2S(=O)(=O)c1ccc(C)cc1	-4	3	-1	4	4	54
O=C(NCC[C@H]1CC[C@H](NS(=O)(=O)c2ccc(F)cc2)[C@@H](CO)O1)Nc1ccc(F)cc1	·	·	·	·	3	·
COc1ccc(OC)c(N(CC(=O)N2CCCCC2)S(=O)(=O)c2ccc(OC)c(OC)c2)c1	55	-1	-2	-55	-56	42
SMILES	SR-BI uptake up	CAL PDZ FP-1	CAL PDZ FP-2	SR-BI DiI inh	ARNT-TACC3 inh	miR122 inh
COc1ccc(NC(=O)c2cnn(-c3ccccc3)c2C)c(OC)c1	8	4	·	-8	4	1
Cc1nnc(NC(=O)c2ccc(S(=O)(=O)N(C)Cc3ccccc3)cc2)o1	14	-3	-1	-14	46*	-4
CCCCC(=O)Nc1ccc2c(c1)oc1ccccc12	-9	56*	-2	9	1	35
C[C@@H]1CN([C@H](C)CO)C(=O)Cc2cc(NC(=O)Nc3cccc4ccccc34)ccc2O[C@@H]1CN(C)C(=O)Nc1ccc(C(F)(F)F)cc1	·	·	·	·	-5	8[16.7 µM]
COc1cccc(-c2cnc3c(c2)C(=O)N([C@H](C)CO)C[C@@H](C)[C@@H](CN(C)C(=O)Nc2c(C)noc2C)O3)c1	·	·	·	·	0	6[16.7 µM]
COc1cccc(-c2nn(C)c3sc(C(=O)Nc4ccc5c(c4)OCCO5)cc23)c1	-86	-4	-3	86*	4	-2
CN1CCN(c2nc3c(c(=O)[nH]c(=O)n3C)n2Cc2cccc(Br)c2)CC1	·	-2	-1	·	7	-2
Brc1ccc(-c2noc(C3CCCCC3)n2)cc1	25	107*	-1	-25	-3	·
C[C@@H]1CN([C@@H](C)CO)C(=O)c2cccc(NS(=O)(=O)c3ccc(F)cc3)c2O[C@@H]1CN(C)C(=O)Nc1cccc2ccccc12	·	·	·	·	2	31[16.7 µM]
CCCCn1c(N)c(N(C)C(=O)C2CCCC2)c(=O)[nH]c1=O	14	43*	0	-14	0	3
O=C(CN1C(=O)NC2(CCCCCC2)C1=O)Nc1ccccc1[N+](=O)[O-]	-1	-1	1	1	-4	159*
Cc1nnc(SCC(=O)Nc2ccccc2)[nH]c1=O	31	-5	0	-31	-1	-7
O=C(c1ccc(S(=O)(=O)NCc2ccco2)cc1)N1CCN(c2ccc(F)cc2)CC1	-27	-2	0	27	1	3
Cc1ccc(/C=C/c2nc3ccccc3s2)s1	-101	-2	-3	101*	0	3
N#Cc1ccc(-c2ccc(F)cc2)nc1SCC(=O)Nc1sc2c(c1C#N)CCC2	-78	-2	-2	78*	-2	15
